Test results taken from ChEMBL document CHEMBL1148823, “Inactivation of O(6)-alkylguanine-DNA alkyltransferase by folate esters of O(6)-benzyl-2'-deoxyguanosine and of O(6)-[4-(hydroxymethyl)benzyl]guanine” (J Med Chem, 2007).
Calls of active or inactive are those of the source. The calls are words filed in the database; no cut-off is given here.

How the values were obtained:
[1] = species: Homo sapiens; assay: Inactivation of human alkyltransferase in absence of DNA
Summary of the method: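 Purified recombinant human alkyltransferase was incubated with a range of inhibitor concentrations for 30 min at 37°C. The reaction buffer was 50 mM Tris-HCl pH 7.6, 0.1 mM EDTA and 5.0 mM dithiothreitol, with 50 μg hemocyanin and no DNA. ED50 was read from plots of % remaining activity against inhibitor concentration. Values are means of 3–5 repeats or of two experiments.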

[2] = species: Homo sapiens; assay: (§1) Inactivation of human alkyltransferase in presence of DNA
Summary of the method: (§2)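 Purified recombinant human alkyltransferase was incubated with a range of inhibitor concentrations plus 10 μg calf thymus DNA for 30 min at 37°C. The buffer was 50 mM Tris-HCl pH 7.6, 0.1 mM EDTA and 5.0 mM DTT. ED50 came from graphs of % remaining activity against inhibitor concentration. Values are means of 3–5 repeats or of two experiments.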

[3] = tested on: A549; assay: Induction of sensitization to BCNU-induced killing in human A549 cells; type: functional, cell-based
Summary of the method: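 A549 cells were grown 48 h in folate-free RPMI with 10% FBS and plated at 10⁶ per flask. After 24 h they were given inhibitor at various concentrations for 8 h, then 20 μM BCNU for 2 h. Medium was replaced with inhibitor-containing medium for 16–18 h. Cells were replated at 250–1000 per flask and grown 8 days. Crystal violet-stained colonies were counted.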

[4] = tested on: HT-29; assay: Induction of sensitization to BCNU-induced killing in human HT29 cells; type: functional, cell-based
Summary of the method: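 HT29 cells in RPMI with 10% FBS were given inhibitor for 2 h before 40 μM BCNU for 2 h. Alternatively, cells grown 48 h in folate-free RPMI got inhibitor for 8 h before 20 μM BCNU for 2 h. Inhibitor-containing medium followed for 16–18 h. Cells were replated at 250–1000 per flask and grown 8 days. Survival was scored as crystal violet-stained colonies.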

[5] = tested on: KB; assay: Induction of sensitization to BCNU-induced killing in human KB cells; type: functional, cell-based
Summary of the method: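 KB cells were grown 48 h in folate-free RPMI with 10% FBS and plated at 10⁶ per flask. After 24 h they were exposed to inhibitor at different concentrations for 8 h, then 40 μM BCNU for 2 h. Medium with inhibitor but no BCNU was given for 16–18 h. Cells were replated at 250–1000 per flask for 8 days of colony formation. Colonies were stained with crystal violet and counted.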

[6] = as §1; summary of the method: as §2
[7] = tested on: T1, Methylated-DNA--protein-cysteine methyltransferase (Homo sapiens), P16455 [P140K]; assay: Inactivation of human alkyltransferase P140K mutant
T1 sequence (whole entry): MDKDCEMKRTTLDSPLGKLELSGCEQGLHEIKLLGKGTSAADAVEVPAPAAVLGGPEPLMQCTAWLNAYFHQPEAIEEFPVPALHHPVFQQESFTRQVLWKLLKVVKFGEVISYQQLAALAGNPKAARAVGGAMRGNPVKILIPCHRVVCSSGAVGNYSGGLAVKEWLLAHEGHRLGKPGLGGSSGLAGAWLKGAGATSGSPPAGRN

Row | SMILES | ED50 [1] | ED50 [2] | Activity [3] | Activity [4] | Activity [5] | EC50 [6] | ED50 [7]
1 | Nc1nc(OCc2ccccc2)c2nc[nH]c2n1 | 300 nM | 100 nM |  |  |  |  | 
2 | Nc1nc(OCc2ccccc2)c2ncn([C@H]3C[C@H](O)[C@@H](CO)O3)c2n1 | 2000 nM | 40000 nM |  |  |  |  | 
3 | Nc1nc(OCc2ccccc2)c2ncn([C@H]3C[C@H](O)[C@@H](COC(=O)CC[C@H](NC(=O)c4ccc(NCc5cnc6nc(N)[nH]c(=O)c6n5)cc4)C(=O)O)O3)c2n1 | 640 nM |  | Active | Active | Active | 3060 nM | 
4 | Nc1nc(OCc2ccc(CO)cc2)c2nc[nH]c2n1 | 400 nM | 100 nM |  | Active |  |  | 
5 | Nc1nc(OCc2ccccc2)c2ncn([C@H]3C[C@H](OC(=O)CC[C@H](NC(=O)c4ccc(NCc5cnc6nc(N)[nH]c(=O)c6n5)cc4)C(=O)O)[C@@H](CO)O3)c2n1 | 16 nM | 680 nM | Active | Active | Active |  | 100000 nM
6 | Nc1nc(OCc2ccc(COC(=O)CC[C@H](NC(=O)c3ccc(NCc4cnc5nc(N)[nH]c(=O)c5n4)cc3)C(=O)O)cc2)c2nc[nH]c2n1 | 700 nM | 240 nM |  |  |  |  | 
